Reference: article PMC3835402 (Molecular bioSystems, 2010)
“Also recorded” adds a separate entry of the source. One block for each compound: values may come before it.

Legend:
ER = target: T1, ER (Homo sapiens, UniProt P03372); assay: ER immunofluorescence in MCF7 cells; assay type: cell-based; conditions: ER green, DAPI blue, compared to controls, Fig. 4C
T1 sequence (P03372 1-595): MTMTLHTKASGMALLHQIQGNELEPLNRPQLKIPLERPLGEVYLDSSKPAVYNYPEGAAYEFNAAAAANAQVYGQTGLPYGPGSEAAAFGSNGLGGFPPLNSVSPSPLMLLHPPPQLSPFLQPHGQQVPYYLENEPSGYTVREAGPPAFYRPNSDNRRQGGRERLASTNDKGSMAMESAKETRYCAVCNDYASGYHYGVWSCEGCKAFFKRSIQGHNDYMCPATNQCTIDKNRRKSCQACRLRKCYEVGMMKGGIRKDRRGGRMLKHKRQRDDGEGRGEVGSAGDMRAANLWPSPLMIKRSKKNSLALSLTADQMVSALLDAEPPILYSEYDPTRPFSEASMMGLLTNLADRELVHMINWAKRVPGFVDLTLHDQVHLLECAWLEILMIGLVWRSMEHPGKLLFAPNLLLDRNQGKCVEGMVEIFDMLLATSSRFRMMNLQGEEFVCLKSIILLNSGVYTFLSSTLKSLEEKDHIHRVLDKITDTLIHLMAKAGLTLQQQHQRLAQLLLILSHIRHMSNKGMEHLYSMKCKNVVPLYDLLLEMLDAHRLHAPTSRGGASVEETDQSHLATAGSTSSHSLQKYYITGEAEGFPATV
Outline: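 MCF7 on ethanol/UV-sterilized coverslips, attached 24 h, then kept in phenol-red-free RPMI with 5% charcoal/dextran FBS. Test compound diluted in that medium, applied as for the western blots. Fixed in 4% PFA, permeabilized with 0.2% Triton X. Blocked in 10% goat serum/0.1% BSA in PBST. Anti-ER 1 h at 37°C, then Alexa Fluor 488 secondary 30 min. DAPI mount, inverted fluorescence microscopy.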

endogenous ER-α = target: T2, endogenous ER-α (Homo sapiens, UniProt P03372); assay: ER degradation in MCF7 cells by western blotting; assay type: cell-based; conditions: western blot; for ER level on treatment with 13 and the proteasome inhibitor epoxomicin: Fig. 4A
T2 sequence (P03372 1-595): T1 sequence (P03372 1-595)

MCF7 cells = assay: Cell viability assay by MTS; assay type: cell-based, human; conditions: 48 hour treatment, Fig. 5B
Outline: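 MCF7 seeded at 5 × 10³ cells in RPMI 1640 with 10% FBS overnight, then switched to 5% charcoal-dextran FBS RPMI for 24 h before dosing. Test compound was added in DMSO vehicle for 48 h. Viability was read by MTS (CellTiter 96 AQueous One) absorbance at 490 nm. IC50 was fitted by nonlinear sigmoid dose-response regression from at least triplicate results.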

- ER level by immunofluorescence (ER): does not cause ER degradation
Compound: -Leu-Ala-Nle-Leu-Tyr-Ile-OBzl [compound 17]

- ER degradation, dependence on the hydroxyproline residue (pVHL recognition) (endogenous ER-α; Fig. 4B (text says Fig 4C)): effectively causes ER degradation
Compound: -Leu-Ala-Pro^OH-Tyr-Ile-OBzl [compound 12]

Second part, the compound before the results:

Compound: CC[C@H](C)[C@H](NC(=O)[C@H]([C@@H](C)CC)N(C)C(C)=O)C(=O)N[C@H](C(=O)N[C@@H](CC(C)C)C(=O)[C@@]1(C)CO1)[C@@H](C)O [epoxomicin, reference compound]
- ER level by immunofluorescence (ER): causes the accumulation of the ER
- ER level on treatment with 13 and the proteasome inhibitor epoxomicin (endogenous ER-α): accumulation of the ER

Compound: -Leu-Ala-Pro^OH-Tyr-Ile-OBzl [compound 13]
- time-dependent ER degradation, treated once (endogenous ER-α; between 48 and 72 hours, Fig. 3D): stable between 48 and 72 hours
- ER level on treatment with 13 and the proteasome inhibitor epoxomicin (endogenous ER-α): proteasome-dependent
- ER degradation at even lower doses (endogenous ER-α; data not shown): degraded the ER most effectively
- inhibition of proliferation of MCF7 cells (MCF7 cells): best efficacy; also recorded: most effective

Compound: -Leu-Ala-Pro^OH-Tyr-Ile-OBzl [compound 15]
- ER degradation at the highest concentration examined (endogenous ER-α; 50 μM, 48 hour treatment, Fig. 3B): all PROTACs but 15 showed significant ER degradation
